Legend:
HeLa = assay: Cytotoxicity against human HeLa cells after 48 hrs by SRB assay; assay type: functional, cell-based
Method in brief: (§1)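 Cells seeded at 5 × 10³ per well and allowed to attach for 12 h, then exposed to a range of drug concentrations in their own medium for 48 h. Fixed with ice-cold TCA for 1 h at 4 °C, washed, then stained with 0.4% SRB for 30 min at room temperature. IC50 is the mean of three independent experiments.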

L1210 = assay: Cytotoxicity against mouse L1210 cells after 48 hrs by SRB assay; assay type: functional, cell-based; settings: L1210, 48 h; method in brief: as §1
A549 = assay: Cytotoxicity against human A549 cells after 48 hrs by SRB assay; assay type: functional, cell-based; settings: A549, 48 h; method in brief: as §1
K562 [1] = assay: Cytotoxicity against human K562 cells after 48 hrs by SRB assay; assay type: functional, cell-based; settings: K562, 48 h; method in brief: as §1
[2] = Cytotoxicity against human VEC cells after 48 hrs by SRB assay; assay type: cell-based; method in brief: as §1
[3] = Cytotoxicity against human HCT116 cells after 48 hrs by SRB assay; assay type: functional, cell-based; settings: HCT-116, 48 h; method in brief: as §1
MGC-803 = assay: Cytotoxicity against human MGC803 cells after 48 hrs by SRB assay; assay type: functional, cell-based; settings: MGC-803, 48 h; method in brief: as §1
K562 [4] = assay: Induction of cell cycle arrest in human K562 cells assessed as accumulation at S phase at 10 uM after 24 hrs by propidium iodide staining based flow cytometry (reference value: 44.90%); assay type: functional
K562 [5] = assay: Induction of cell cycle arrest in human K562 cells assessed as accumulation at G2/M phase at 10 uM after 24 hrs by propidium iodide staining based flow cytometry (reference value: 18.96%); assay type: functional
K562 [6] = assay: Induction of cell cycle arrest in human K562 cells assessed as accumulation at G0/G1 phase at 10 uM after 24 hrs by propidium iodide staining based flow cytometry (reference value: 36.14%); assay type: functional

Structure (SMILES) | IC50 (HeLa) [µM] | IC50 (L1210) [µM] | IC50 (A549) [µM] | IC50 (K562 [1]) [µM] | IC50 [2] [µM] | IC50 [3] [µM] | IC50 (MGC-803) [µM] | Activity (K562 [4]) [%] | Activity (K562 [5]) [%] | Activity (K562 [6]) [%]
CC(=O)N1C(=O)/C(=C2/C(=O)N(C(C)=O)c3ccccc32)c2ccccc21 | > 200 | > 200 | > 200 | > 200 | > 200 | > 200 | > 200 | – | – | –
CC(C)N1C(=O)/C(=C2/C(=O)Nc3ccccc32)c2ccccc21 | > 200 | > 200 | 183 | > 200 | > 200 | 149 | 176 | – | – | –
CN1C(=O)/C(=C2/C(=O)Nc3ccccc32)c2ccccc21 [MEISOINDIGO] | 15.7 | 167 | 57.3 | 23.3 | 122 | 27 | 128 | 57.5 | 10.25 | 32.25
CCCCN1C(=O)/C(=C2/C(=O)Nc3ccccc32)c2ccccc21 | 80.7 | 75.4 | 30.2 | 114 | 58.1 | 34.2 | 87.9 | – | – | –
O=C1Nc2ccccc2/C1=C1\C(=O)N(c2ccc(F)cc2)c2ccccc21 | > 200 | > 200 | 22.6 | > 200 | 93.5 | 40.1 | 108 | – | – | –
CCN1C(=O)/C(=C2/C(=O)Nc3ccccc32)c2ccccc21 | 194 | 47.5 | 61 | > 200 | 73 | 51 | 67.2 | – | – | –
CC(C)CN1C(=O)/C(=C2/C(=O)Nc3ccccc32)c2ccccc21 | > 200 | 73.8 | 52.8 | 74.4 | 97.4 | 62.2 | > 200 | – | – | –
O=C1Nc2ccccc2/C1=C1\C(=O)N(CCc2ccccc2)c2ccccc21 | > 200 | 158 | 85.4 | 17.1 | 184 | 85.2 | > 200 | – | – | –

From ChEMBL document CHEMBL3351588, “Design, synthesis and biological evaluation of N-alkyl or aryl substituted isoindigo derivatives as potential dual cyclin-dependent kinase 2 (CDK2)/glycogen synthase kinase 3β (GSK-3β) phosphorylation inhibitors” (Eur J Med Chem, 2014)
